The values below come from ChEMBL document CHEMBL1140729, “Synthesis and evaluation of 2'-hydroxyethyl trans-apovincaminate derivatives as antioxidant and cognitive enhancer agents” (J Med Chem, 2008).

SMILES strings stand for the structures. pIC50: −log10 of the molar value. Active and inactive are the calls of the source. No cut-off for these calls is given here.

The species entered for assay [1] is Rattus norvegicus. Kind of assay: Inhibition of […] lipid peroxidation in rat brain microsome. The format is functional. The method in brief:
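Rat brain microsomes (78000 g pellet) in KCl at 0.2 mg protein per ml. Medium: 50 mM Tris-HCl pH 6.8, 0.2 mM FeCl3, 1 mM KH2PO4, 0.5 mM ADP, preincubated 20 min at 37 °C ± compound. LPO started with 0.4 mM NADPH, run 20 min, stopped with TCA/HCl. TBA boiled 10 min, OD read at 535 nm. IC50 obtained by sigmoid fit of 7–9 concentrations, triplicates.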

A further assay relates to Brain. Kind of assay: Inhibition of Fe2+-induced lipid peroxidation in rat brain homogenate. The format is functional, tissue-based. The method in brief: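 Whole rat brain homogenized in 9 vol ice-cold Krebs-Ringer/15 mM HEPES pH 7.4 with glucose, used fresh at 10 mg protein/ml. Preincubated with compound 20 min at 37 °C. LPO started with ferrous ammonium sulfate (200 µM Fe²⁺), run 20 min, stopped with TCA/HCl. TBA added to supernatant, boiled 20 min, OD read at 535 nm. IC50 obtained by sigmoid fit of 6–9 concentrations, triplicates.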

Assay [2] has as its system Rattus norvegicus. Briefly: Protective effect against diazepam-induced learning-deficit in Wistar rat at 5 mg/kg, po by water labyrinth test. It is filed as functional. In a few lines: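 Male Wistar rats, 200–220 g, 10 per group. Diazepam 5 mg/kg i.p. in 5% Tween 80, given 30 min before the first swim. Compound given orally at 5 mg/kg 1 h before the first daily trial. Four-day water-labyrinth task with three choice points in water at 24 °C: one pretraining day, then three trials per day. Directional turning errors counted, 12 if the platform was not found in 5 min. Percent restoration calculated; ANOVA with Duncan test.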

Assay [3] deals with Mus musculus. Kind of assay: Inhibition of diazepam-induced amnesia in NMRI mouse at 0.1 mg/kg, po by one-trial passive avoidance test. The format is functional. The method in brief: (§1)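 Male NMRI mice, 25–28 g, 10 per group. Anterograde amnesia induced by diazepam 3 mg/kg i.p. 30 min before the acquisition trial. Test compound given orally (0.1 or 10 mg/kg) 1 h before acquisition. Readout is latency to enter the dark chamber. Percent restoration P% = (T_treated+DIA − T_placebo+DIA)/(T_placebo − T_placebo+DIA) × 100.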

The test system of assay [4] is Mus musculus. Briefly: Inhibition of diazepam-induced amnesia in NMRI mouse at 10 mg/kg, po by one-trial passive avoidance test. The format is functional. In a few lines:
as §1

Assay [5] relates to Mus musculus. Briefly: Effect on memory improvement in NMRI mouse at 10 mg/kg by passive avoidance test. The arrangement: dose 10 mg/kg. The format is functional, organism-based. The method in brief: as §1

The term pIC50 denotes the negative decadic logarithm of the IC50, by convention in mol/L. As for `CC[C@@]12C=C(C(=O)[O-])n3c4c(c5ccccc53)CCN(CCC1)[C@@H]42.[Na+]`, the values for the pIC50 in the assay filed under Rattus norvegicus [1] and with Brain were below 3.52 and 3.62, respectively. The Activity in the assay on Rattus norvegicus [2] stood at 71.3%.

In general, inhibition in vivo refers to the percentage by which the read-out fell short of the control. A lower inhibition in vivo goes with little suppression. Consider `CC[C@]12C=C(C(=O)OCCO)n3c4c(c5ccccc53)CCN(CCC1)[C@H]42`, for which the results for the pIC50 in the assay filed under Rattus norvegicus [1] and in the assay on Brain were 5.04 and 4.87, respectively. Further, the inhibition in vivo at 0.1 mg/kg with Mus musculus [3] is 50%. In the assay with Mus musculus [4], this molecule yielded an inhibition in vivo at 10 mg/kg of 56%. Besides, in the assay with Mus musculus [5], the outcome was Active.

In the case of `CCOC(=O)C1=C[C@]2(CC)CCCN3CCc4c(n1c1ccccc41)[C@@H]32` [VINPOCETINE], the pIC50 in the assay listed under Rattus norvegicus [1] is 3.86; with Brain it was 3.68. Besides, the inhibition in vivo at 0.1 mg/kg in the assay with Mus musculus [3] was found to be 0%. At 10 mg/kg the inhibition in vivo with Mus musculus [4] was 100%. Also, in the assay on Rattus norvegicus [2], the Activity stood at 56.6%.

Consider `CCOC(=O)C1=C[C@]2(CC)CCCN3CCc4c(n1c1ccccc41)[C@H]32`, for which the figures for the pIC50 in the assay filed under Rattus norvegicus [1] and in the assay with Brain were 5.46 and 4.84, respectively.

In the case of `CCOC(=O)C1=C[C@@]2(CC)CCCN3CCc4c(n1c1ccccc41)[C@@H]32`, the negative-log IC50 (pIC50) is 5.52 in the assay filed under Rattus norvegicus [1] and 4.87 in the assay with Brain.

Take `CC[C@]12C=C(C(=O)OCCOC(C)=O)n3c4c(c5ccccc53)CCN(CCC1)[C@H]42`: the pIC50 in the assay listed under Rattus norvegicus [1] is 5.42; in the assay with Brain, 4.82. The molecule also returned an inhibition in vivo at 0.1 mg/kg in the assay with Mus musculus [3] of 72%. The inhibition in vivo at 10 mg/kg in the assay on Mus musculus [4] came out at 44%. Also, the outcome in the assay on Mus musculus [5] was Active.

In the case of `Cc1cc(C(C)(C)C)c(O)c(C(C)(C)C)c1` [BUTYLATED HYDROXYTOLUENE], the negative logarithm of the IC50 (pIC50) in the assay filed under Rattus norvegicus [1] is 5.49; with Brain, 5.21.

For the molecule `CCC(=O)OCCOC(=O)C1=C[C@]2(CC)CCCN3CCc4c(n1c1ccccc41)[C@H]32`, the pIC50 is 5.30 in the assay listed under Rattus norvegicus [1] and 4.68 in the assay on Brain. In addition, the inhibition in vivo at 0.1 mg/kg with Mus musculus [3] stood at 16%. The molecule further had an inhibition in vivo at 10 mg/kg in the assay on Mus musculus [4] of 4%.

As to `CC[C@@]12C=C(C(=O)OCCOC(=O)c3ccccc3)n3c4c(c5ccccc53)CCN(CCC1)[C@@H]42`, the figures for the negative logarithm of the IC50 (pIC50) in the assay listed under Rattus norvegicus [1] and with Brain were 5.42 and 4.74, respectively. Testing at 0.1 mg/kg in the assay with Mus musculus [3] gave an inhibition in vivo of 0%. This molecule also returned an inhibition in vivo at 10 mg/kg with Mus musculus [4] of 0%.

As for `CC[C@@]12C=C(C(=O)OCCO)n3c4c(c5ccccc53)CCN(CCC1)[C@@H]42`, the pIC50 in the assay listed under Rattus norvegicus [1] was 5.15; in the assay on Brain, 4.86. The same molecule yielded an inhibition in vivo at 0.1 mg/kg with Mus musculus [3] of 74%. In the assay with Mus musculus [4], at 10 mg/kg the inhibition in vivo was 65%. Further, in the assay on Mus musculus [5], the result was Active. For the same molecule, in the assay on Rattus norvegicus [2], the Activity stood at 81.1%.

Take `CCC(=O)OCCOC(=O)C1=C[C@@]2(CC)CCCN3CCc4c(n1c1ccccc41)[C@@H]32`: the results for the pIC50 in the assay filed under Rattus norvegicus [1] and in the assay with Brain were 5.36 and 4.80, respectively. The molecule further returned an inhibition in vivo at 0.1 mg/kg with Mus musculus [3] of 64%. For the same molecule, the inhibition in vivo at 10 mg/kg in the assay with Mus musculus [4] is 24%.

Take `CC[C@]12C=C(C(=O)OCCOC(=O)c3ccc(Cl)cc3)n3c4c(c5ccccc53)CCN(CCC1)[C@H]42`: the pIC50 in the assay filed under Rattus norvegicus [1] was 5.57; with Brain, 4.80.

`CC[C@]12C=C(C(=O)OCCOC(=O)c3ccccc3)n3c4c(c5ccccc53)CCN(CCC1)[C@H]42`: the negative-log IC50 (pIC50) is 5.47 in the assay filed under Rattus norvegicus [1] and 4.83 in the assay on Brain. Also, the inhibition in vivo at 0.1 mg/kg with Mus musculus [3] was 23%. The same molecule returned an inhibition in vivo at 10 mg/kg with Mus musculus [4] of 16%.

With `Cc1c(C)c2c(c(C)c1O)CCC(C)(CCCC(C)CCCC(C)CCCC(C)C)O2` (racemic) [alpha-TOCHOPHEROL], the pIC50 in the assay filed under Rattus norvegicus [1] was 3.56; in the assay on Brain, 4.45.

Regarding `CC[C@]12C=C(C(=O)O)n3c4c(c5ccccc53)CCN(CCC1)[C@H]42`, the pIC50 in the assay listed under Rattus norvegicus [1] was below 3.52; with Brain, 3.59.

In the assay with Rattus norvegicus [2], `CC[C@@]12C=C(C(=O)O)n3c4c(c5ccccc53)CCN(CCC1)[C@H]42` gave an Activity of 66.7%.

Turning to `O=c1c(O)c(-c2ccc(O)c(O)c2)oc2cc(O)cc(O)c12` [QUERCETIN], the values for the pIC50 in the assay listed under Rattus norvegicus [1] and with Brain were 5.07 and 4.97, respectively.

On to `CC[C@@]12C=C(C(=O)OCCOC(=O)c3ccc(Cl)cc3)n3c4c(c5ccccc53)CCN(CCC1)[C@@H]42`, for which the pIC50 in the assay listed under Rattus norvegicus [1] was 5.57; in the assay with Brain, 4.84. For the same molecule, the inhibition in vivo at 0.1 mg/kg in the assay on Mus musculus [3] worked out at 3%. In the assay with Mus musculus [4], this molecule gave an inhibition in vivo at 10 mg/kg of 15%.

Take `COC1=C(OC)C(=O)C(CCCCCCCCCCO)=C(C)C1=O` [IDEBENONE]: the pIC50 in the assay filed under Rattus norvegicus [1] was 5.89; with Brain, 4.50.

For `CC[C@@]12C=C(C(=O)OCCOC(C)=O)n3c4c(c5ccccc53)CCN(CCC1)[C@@H]42`, the pIC50 in the assay filed under Rattus norvegicus [1] was 5.44; with Brain, 5.01. For the same molecule, testing at 0.1 mg/kg in the assay on Mus musculus [3] gave an inhibition in vivo of 79%. The molecule further registered an inhibition in vivo at 10 mg/kg with Mus musculus [4] of 100%. For the same molecule, in the assay with Mus musculus [5], the result was Active.

As for `CC[C@@]12C=C(C(=O)OCCO)n3c4c(c5ccccc53)CCN(CCC1)[C@H]42`, in the assay filed under Rattus norvegicus [1], the pIC50 is below 4.52. This molecule came in with an Activity in the assay with Rattus norvegicus [2] of 80.3%.
